Experiment [1] deals with T1, Renin (Homo sapiens) (UniProt P00797).
T1 sequence (whole entry): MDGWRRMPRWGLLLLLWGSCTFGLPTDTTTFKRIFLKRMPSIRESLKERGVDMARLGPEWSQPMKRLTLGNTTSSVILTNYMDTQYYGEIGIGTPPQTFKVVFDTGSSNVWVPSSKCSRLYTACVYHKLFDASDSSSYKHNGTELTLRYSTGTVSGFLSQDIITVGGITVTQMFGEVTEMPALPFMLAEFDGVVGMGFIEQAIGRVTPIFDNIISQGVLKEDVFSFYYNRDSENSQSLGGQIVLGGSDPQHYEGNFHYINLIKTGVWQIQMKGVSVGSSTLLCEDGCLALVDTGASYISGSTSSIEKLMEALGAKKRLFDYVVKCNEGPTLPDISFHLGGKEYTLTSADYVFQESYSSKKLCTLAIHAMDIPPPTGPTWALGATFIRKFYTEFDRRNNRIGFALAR
Put plainly: Percent inhibition of compound against renin monkey plasma at 10E-6 M. The class given is cell-free. The following applies: Cercopithecidae, target entry is the homologue from another species. An outline of the steps: (§1)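 Renin activity in monkey plasma, with inhibition measured as angiotensin I generated, quantified by radioimmunoassay following Haber's method.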

A short description of experiment [2]: Binding affinity of compound against endothiapepsin. Put shortly: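 Reactions at 37 °C in 0.1 M sodium formate pH 3.5 with 4% DMSO (inhibitor stocks in DMSO). Enzyme preincubated 3 min at 37 °C. Initial rates taken at six substrate levels (0.8Km–10Km), then at ≥3 substrate levels after preincubation with ≥2 inhibitor concentrations. Ki fitted by Marquardt analysis to competitive-inhibition equation.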

Experiment [3] concerns the target T1, Renin (Homo sapiens). Put plainly: Percent inhibition of compound against renin monkey plasma at 10 e-6 M. The following applies: Cercopithecidae, target entry is the homologue from another species.
Experiment [4] concerns the target T2, Renin (Homo sapiens, UniProt P00797).
T2 sequence (P00797 whole entry): T1 sequence (whole entry)
Put plainly: Inhibitory concentration of compound against renin human plasma. The class given is cell-free.

Experiment [5] deals with T1, Renin (Homo sapiens). The experiment can be described thus: Percent inhibition of compound against renin monkey plasma at 10e-6 M. The following applies: Cercopithecidae, target entry is the homologue from another species. The class given is cell-free. Put shortly: as §1
The target of experiment [6] is T1, Renin (Homo sapiens). Put plainly: Percent inhibition of compound against renin human plasma at 10 e-6 M. The class given is cell-free.

These results are taken from ChEMBL document CHEMBL1126919, “Analyses of ligand binding in five endothiapepsin crystal complexes and their use in the design and evaluation of novel renin inhibitors” (J Med Chem, 1993).

The term inhibition denotes the change of the read-out against control, counted positive when it falls. For orientation: Ki means the equilibrium dissociation constant of an inhibitor or competing ligand from its target. For orientation: IC50 means the concentration at which inhibition is half-maximal.

In the case of `CC(C)CC(O)C(O)C(CC1CCCCC1)NC(=O)c1cccc(NC(=O)CSc2ccccc2)c1` (stereo unspecified), the inhibition in experiment [1] stood at 12.6%. With `CCSC(NC(=O)[C@H](Cc1ccccc1)NS(=O)(=O)N1CCOCC1)C(=O)N[C@@H](CC1CCCCC1)[C@@H](O)[C@@H](O)CC(C)C` (stereo partly specified), the Ki in experiment [2] was 6.5 nM. Consider `COC(=O)C(C)(NC(=O)C(Cc1ccccc1)NS(=O)(=O)N1CCOCC1)C(=O)NC(CC1CCCCC1)C(O)C(O)CC(C)C` (stereo unspecified), for which the inhibition in experiment [3] is 4.4%. Consider `CCC(C)CNC(=O)C(CC(C)C)CC(O)C(CC1CCCCC1)NC(=O)C(Cc1c[nH]cn1)NC(=O)C(Cc1cccc2ccccc12)Cc1cccc2ccccc12` (stereo unspecified), for which the half-inhibitory concentration (IC50) in experiment [4] came to 170 nM. This compound also returned a Ki in experiment [2] of 240 nM. Consider `CC(C)CC(O)C(O)C(CC1CCCCC1)NC(=O)c1cc(NC(=O)CSc2ccccc2)ccc1CO` (stereo unspecified), for which the inhibition in experiment [5] is 4.4%.

On to `CC(C)CC(NC(=O)CC(O)C(CC1CCCCC1)NC(=O)CCC(O)C(Cc1ccccc1)NC(=O)OC(C)(C)C)C(=O)NCc1cccc(CN)c1` (stereo unspecified), for which the 50% inhibitory concentration (IC50) in experiment [4] stood at 22 nM. Also, the Ki in experiment [2] was determined as 16000 nM.

Turning to `CCC(C)CNC(=O)CP(=O)(O)C(CC(C)C)NC(=O)C(Cc1c[nH]cn1)NC(=O)C(Cc1ccccc1)NC(=O)OC(C)(C)C` (stereo unspecified), the inhibition in experiment [6] amounted to 3.3%. Also, in experiment [2], affinity was put at a Ki of 110 nM. In experiment [4], `CCC(C)CNC(=O)CC(O)C(CC(C)C)NC(=O)C(CCCC/N=C(/S)NC)NC(=O)C(Cc1ccccc1)NS(=O)(=O)N(C)C` (stereo unspecified) showed a concentration for half-maximal inhibition (IC50) of 25 nM.
